Data taken from ChEMBL document CHEMBL1124735, “Dehydrogenase binding by tiazofurin anabolites” (J Med Chem, 1990).

Compound: NC(=O)c1ccc[n+]([C@@H]2O[C@H](COP(=O)([O-])OP(=O)(O)OC[C@H]3O[C@@H](n4cnc5c(N)ncnc54)[C@H](O)[C@@H]3O)[C@@H](O)[C@H]2O)c1
Assay: In vitro inhibitory activity against pig heart cytoplasmic malate dehydrogenase (MDH),
Method in brief: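 Pig heart enzymes (cytoplasmic MDH or LDH, from ammonium sulfate suspension) assayed in 0.05 M Tris HCl pH 9.0, with NAD as substrate; rates from NADH appearance by A340 (ε 6.22 mM⁻¹cm⁻¹) or fluorescence calibrated against NADH standards. Run at least in duplicate; kinetic constants from Lineweaver-Burk plots by linear regression.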

B1: Malate dehydrogenase, cytoplasmic (Sus scrofa), P11708 (protein)
chain: MSEPIRVLVTGAAGQIAYSLLYSIGNGSVFGKDQPIILVLLDITPMMGVLDGVLMELQDCALPLLKDVIATDKEEIAFKDLDVAILVGSMPRRDGMERKDLLKANVKIFKCQGAALDKYAKKSVKVIVVGNPANTNCLTASKSAPSIPKENFSCLTRLDHNRAKAQIALKLGVTSDDVKNVIIWGNHSSTQYPDVNHAKVKLQAKEVGVYEAVKDDSWLKGEFITTVQQRGAAVIKARKLSSAMSAAKAICDHVRDIWFGTPEGEFVSMGIISDGNSYGVPDDLLYSFPVTIKDKTWKIVEGLPINDFSREKMDLTAKELAEEKETAFEFLSSA
  Km: 33.9 µM
